Among the data in ChEMBL document CHEMBL1955714, “Synthesis and antidiabetic performance of β-amino ketone containing nabumetone moiety” (Bioorg Med Chem, 2012) are Activity, inhibition and IC50 values, retold here.

The structures appear in SMILES notation. Values after ≈ are worked out from the molar mass of the structure shown.

Test [1] addresses Peroxisome proliferator-activated receptor (Homo sapiens) (UniProt P37231+Q07869+Q03181). Briefly: Activation of PPAR in human HepG2 cells at 10 ug/ml after 24 hrs by luciferase reporter gene assay relative to rosiglitazone. The format is cell-based. In outline: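 HepG2 cells in low-glucose DMEM with 100 U mL-1 streptomycin/penicillin, plated at 1.5 × 10⁴ per well a day before transfection. At 70% confluence they were co-transfected with pPPRE-Luc (firefly) and phRL-TK (renilla). After 24 h the medium was replaced with sample-containing medium, with rosiglitazone as positive control. Dual firefly/renilla luciferase was read after a further 24 h; untransfected cells served as blank.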

For a further test, the species on record is Rattus norvegicus. Briefly: Inhibition of rat intestine alpha-glucosidase using maltose as substrate after 10 mins by spectrometric analysis relative to acarbose. More on the design: concentration or dose not given beside the values. The procedure, abridged:
(§1)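 Enzyme and sample were preincubated at 37 °C for 10 min. Then 0.1 mol L-1 maltose was added and incubated 10 min at room temperature. The reaction was stopped and OD read at 490 nm. Blank (no enzyme, no sample) and negative (no sample) controls were run alongside.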

A short description of test [2]: Inhibition of rat intestine alpha-glucosidase using maltose as substrate after 10 mins by spectrometric analysis. The procedure, abridged:
as §1

Sequence of Peroxisome proliferator-activated receptor (Homo sapiens) (P37231 whole entry, looked up): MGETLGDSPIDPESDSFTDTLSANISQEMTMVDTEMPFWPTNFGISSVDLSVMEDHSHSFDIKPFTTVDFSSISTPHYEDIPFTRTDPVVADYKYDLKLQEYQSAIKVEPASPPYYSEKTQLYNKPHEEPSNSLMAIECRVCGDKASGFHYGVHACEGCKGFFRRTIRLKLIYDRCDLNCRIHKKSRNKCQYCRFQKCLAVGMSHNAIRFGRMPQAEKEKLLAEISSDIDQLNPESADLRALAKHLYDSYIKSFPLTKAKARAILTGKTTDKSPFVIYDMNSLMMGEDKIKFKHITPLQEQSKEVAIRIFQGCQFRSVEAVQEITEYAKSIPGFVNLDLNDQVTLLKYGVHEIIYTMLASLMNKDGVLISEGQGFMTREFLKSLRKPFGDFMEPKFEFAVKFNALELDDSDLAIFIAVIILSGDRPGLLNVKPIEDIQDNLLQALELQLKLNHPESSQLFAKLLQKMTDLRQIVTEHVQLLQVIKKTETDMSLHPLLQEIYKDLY
Sequence of Peroxisome proliferator-activated receptor (Homo sapiens) (Q03181 whole entry, looked up): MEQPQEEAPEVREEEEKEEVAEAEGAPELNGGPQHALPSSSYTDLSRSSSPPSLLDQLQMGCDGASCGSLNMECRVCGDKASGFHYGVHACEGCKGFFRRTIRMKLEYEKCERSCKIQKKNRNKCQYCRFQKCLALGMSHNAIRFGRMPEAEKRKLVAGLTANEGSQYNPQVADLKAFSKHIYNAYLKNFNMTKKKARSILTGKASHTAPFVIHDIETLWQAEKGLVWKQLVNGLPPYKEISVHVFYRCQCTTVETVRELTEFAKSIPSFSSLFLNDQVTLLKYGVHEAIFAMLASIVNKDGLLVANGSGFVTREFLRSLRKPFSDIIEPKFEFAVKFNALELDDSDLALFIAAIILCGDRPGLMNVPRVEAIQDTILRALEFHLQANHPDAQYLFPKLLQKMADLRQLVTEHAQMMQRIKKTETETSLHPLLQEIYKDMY
Sequence of Peroxisome proliferator-activated receptor (Homo sapiens) (Q07869 whole entry, looked up): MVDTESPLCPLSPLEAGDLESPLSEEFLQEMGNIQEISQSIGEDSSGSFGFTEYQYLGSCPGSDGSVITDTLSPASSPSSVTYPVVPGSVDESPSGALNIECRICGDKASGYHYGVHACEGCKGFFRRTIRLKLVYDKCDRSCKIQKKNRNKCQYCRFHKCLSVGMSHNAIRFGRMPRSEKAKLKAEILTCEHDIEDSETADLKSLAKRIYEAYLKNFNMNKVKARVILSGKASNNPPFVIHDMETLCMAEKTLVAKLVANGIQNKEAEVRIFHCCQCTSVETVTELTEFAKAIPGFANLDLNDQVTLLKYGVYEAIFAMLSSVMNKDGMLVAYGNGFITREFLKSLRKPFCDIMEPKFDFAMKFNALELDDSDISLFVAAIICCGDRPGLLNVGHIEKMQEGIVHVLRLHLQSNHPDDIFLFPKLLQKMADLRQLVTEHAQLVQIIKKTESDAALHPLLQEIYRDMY

The compound `COc1ccc(C(CC(=O)CCc2ccc3cc(OC)ccc3c2)Nc2cc(C)on2)cc1` (stereo not drawn) had an Activity in test [1] of 3.13%. Further, the inhibition in the test listed under Rattus norvegicus was 10.8%.
The matching figures for `COc1ccc2cc(CCC(=O)CC(Nc3cc(C)on3)c3ccc(O)cc3)ccc2c1` (stereo not drawn): 5.3% and 21.4%.
The matching figures for `COc1ccc2cc(CCC(=O)CC(Nc3ccc(S(=O)(=O)Nc4cc(C)on4)cc3)c3ccc(C)cc3)ccc2c1` (stereo not drawn): 58.5% and 15.8%.
On to `COc1ccc2cc(CCC(=O)CC(Nc3ccc(S(=O)(=O)Nc4cc(C)on4)cc3)c3ccc4c(c3)OCO4)ccc2c1` (stereo not drawn), for which the Activity in test [1] was found to be 43%. Also, the inhibition in the test filed under Rattus norvegicus amounted to 19.2%.
The matching figures for `COc1ccc2cc(CCC(=O)CC(Nc3ccc(S(N)(=O)=O)cc3)c3ccc4cc(OC)ccc4c3)ccc2c1` (stereo not drawn): 19.1% and 6.39%.
The matching figures for `COc1ccc2cc(CCC(=O)CC(Nc3ccc(S(=O)(=O)Nc4cc(C)on4)cc3)c3cccc(Cl)c3)ccc2c1` (stereo not drawn): 19.6% and 47.1%.
The matching figures for `COc1ccc2cc(CCC(=O)CC(Nc3ccc(S(N)(=O)=O)cc3)c3cccc(Cl)c3)ccc2c1` (stereo not drawn): 58.7% and 40.8%.
`COc1ccc2cc(CCC(=O)CC(Nc3cc(C)on3)c3ccc(Cl)cc3Cl)ccc2c1` (stereo not drawn) came in with an Activity in test [1] of 11.5%. Moreover, in the test listed under Rattus norvegicus, the inhibition worked out at 13%.
The matching figures for `COc1ccc2cc(CCC(=O)CC(Nc3cc(C)on3)c3cccc(F)c3)ccc2c1` (stereo not drawn): 30.1% and 13.3%.
The matching figures for `COc1ccc2cc(CCC(=O)CC(Nc3cc(C)on3)c3ccc(Cl)cc3)ccc2c1` (stereo not drawn): 6.32% and 26.3%.
`COc1ccc2cc(CCC(=O)CC(Nc3cc(C)on3)c3ccc(Br)cc3)ccc2c1` (stereo not drawn) showed an Activity in test [1] of 2.87%. The inhibition in the test listed under Rattus norvegicus stood at 1.42%.
The corresponding values for `COc1ccc2cc(CCC(=O)CC(Nc3ccc(S(=O)(=O)Nc4cc(C)on4)cc3)c3ccc(O)cc3)ccc2c1` (stereo not drawn) are 13.8% and 7.07%.
As to `COc1ccc2cc(CCC(=O)CC(Nc3ccc(S(N)(=O)=O)cc3)c3ccc(Cl)c(Cl)c3)ccc2c1` (stereo not drawn), the Activity in test [1] turned out to be 45.8%. Besides, in the test filed under Rattus norvegicus, the inhibition turned out to be 34.8%.
The matching figures for `COc1ccc2cc(CCC(=O)CC(Nc3ccc(S(N)(=O)=O)cc3)c3cccc(C)c3)ccc2c1` (stereo not drawn): 57.3% and 14.1%.
The matching figures for `CCCCOc1ccc(C(CC(=O)CCc2ccc3cc(OC)ccc3c2)Nc2ccc(S(=O)(=O)Nc3cc(C)on3)cc2)cc1` (stereo not drawn): 83.3% and 14.3%.
Take `COc1ccc2cc(CCC(=O)CC(Nc3ccc(S(=O)(=O)Nc4cc(C)on4)cc3)c3ccc(Cl)cc3)ccc2c1` (stereo not drawn): the Activity in test [1] was 3.92%. The inhibition in the test listed under Rattus norvegicus amounted to 44.2%.
Regarding `COc1ccc2cc(CCC(=O)CC(Nc3cc(C)on3)c3ccccc3)ccc2c1` (stereo not drawn), the Activity in test [1] is 5.83%. Further, the inhibition in the test filed under Rattus norvegicus was 7.36%.
The matching figures for `COc1ccc2cc(CCC(=O)CC(Nc3cc(C)on3)c3ccc4c(c3)OCO4)ccc2c1` (stereo not drawn): 12.6% and 0.35%.
The corresponding values for `COc1ccc2cc(CCC(=O)CC(Nc3ccc(S(N)(=O)=O)cc3)c3ccc([N+](=O)[O-])cc3)ccc2c1` (stereo not drawn) are 46.8% and 31.6%.
With `CCCCOc1ccc(C(CC(=O)CCc2ccc3cc(OC)ccc3c2)Nc2cc(C)on2)cc1` (stereo not drawn), the Activity in test [1] is 6.33%. The inhibition in the test listed under Rattus norvegicus was found to be 11%.
The corresponding values for `COc1ccc2cc(CCC(=O)CC(Nc3ccc(S(=O)(=O)Nc4cc(C)on4)cc3)c3cccc([N+](=O)[O-])c3)ccc2c1` (stereo not drawn) are 81.8% and 41.6%.
The corresponding values for `COc1ccc2cc(CCC(=O)CC(Nc3ccc(S(N)(=O)=O)cc3)c3ccco3)ccc2c1` (stereo not drawn) are 6.64% and 46.8%.
As for `COc1ccc2cc(CCC(=O)CC(Nc3ccc(S(=O)(=O)Nc4cc(C)on4)cc3)c3ccc(Cl)c(Cl)c3)ccc2c1` (stereo not drawn), the Activity in test [1] turned out to be 22.4%. For the same compound, the inhibition in the test listed under Rattus norvegicus is 53.7%.
Compound `COc1ccc2cc(CCC(=O)CC(Nc3ccc(S(=O)(=O)Nc4cc(C)on4)cc3)c3ccc(Cl)cc3Cl)ccc2c1` (stereo not drawn) came in with an Activity in test [1] of 64.5%. Also, the inhibition in the test listed under Rattus norvegicus came to 20.3%.
The matching figures for `COc1cccc(C(CC(=O)CCc2ccc3cc(OC)ccc3c2)Nc2ccc(S(=O)(=O)Nc3cc(C)on3)cc2)c1` (stereo not drawn): 78.2% and 12.7%.
The corresponding values for `COc1ccc2cc(CCC(=O)CC(Nc3cc(C)on3)c3ccc(Cl)c(Cl)c3)ccc2c1` (stereo not drawn) are 5.37% and 22.3%.
`COc1ccc2cc(CCC(=O)CC(Nc3ccc(S(N)(=O)=O)cc3)c3cccc([N+](=O)[O-])c3)ccc2c1` (stereo not drawn) came in with an Activity in test [1] of 14.8%. Also, the inhibition in the test listed under Rattus norvegicus amounted to 32.7%.
In turn, `COc1ccc2cc(CCC(=O)CC(Nc3cc(C)on3)c3ccc([N+](=O)[O-])cc3)ccc2c1` (stereo not drawn) showed an Activity in test [1] of 4.18%. In the test filed under Rattus norvegicus, the inhibition amounted to 24.6%.
`COc1ccc2cc(CCC(=O)CC(Nc3cc(C)on3)c3cccc(Cl)c3)ccc2c1` (stereo not drawn): the Activity in test [1] was found to be 4.86%. Besides, the inhibition in the test filed under Rattus norvegicus was determined as 26.3%.
For the compound `COc1cccc(C(CC(=O)CCc2ccc3cc(OC)ccc3c2)Nc2ccc(S(N)(=O)=O)cc2)c1` (stereo not drawn), the Activity in test [1] worked out at 60.3%. Besides, the inhibition in the test filed under Rattus norvegicus is 15.7%.
The matching figures for `COc1ccc2cc(CCC(=O)CC(Nc3ccc(S(=O)(=O)Nc4cc(C)on4)cc3)c3ccccc3)ccc2c1` (stereo not drawn): 17.8% and 14.9%.
In the case of `COc1ccc2cc(CCC(=O)CC(Nc3ccc(S(=O)(=O)Nc4cc(C)on4)cc3)c3cccc(C)c3)ccc2c1` (stereo not drawn), the Activity in test [1] turned out to be 68.4%. Moreover, the inhibition in the test filed under Rattus norvegicus is 70.5%. The IC50 in test [2] turned out to be 3.24 µg/mL (≈ 5.55 µM).
Take `COc1ccc2cc(CCC(=O)CC(Nc3cc(C)on3)c3cccc(C)c3)ccc2c1` (stereo not drawn): the Activity in test [1] amounted to 12.7%. Also, in the test listed under Rattus norvegicus, the inhibition turned out to be 10.2%.
The corresponding values for `COc1ccc2cc(CCC(=O)CC(Nc3ccc(S(=O)(=O)Nc4cc(C)on4)cc3)c3cccc(F)c3)ccc2c1` (stereo not drawn) are 36.7% and 24.7%.
`COc1ccc(C(CC(=O)CCc2ccc3cc(OC)ccc3c2)Nc2ccc(S(=O)(=O)Nc3cc(C)on3)cc2)cc1` (stereo not drawn) registered an Activity in test [1] of 48.4%. Also, in the test filed under Rattus norvegicus, the inhibition was determined as 50.8%.
With `COc1ccc2cc(CCC(=O)CC(Nc3cc(C)on3)c3cccc([N+](=O)[O-])c3)ccc2c1` (stereo not drawn), the Activity in test [1] was 9.11%. The inhibition in the test listed under Rattus norvegicus amounted to 24.4%.
The compound `COc1ccc2cc(CCC(=O)CC(Nc3ccc(S(N)(=O)=O)cc3)c3ccc4c(c3)OCO4)ccc2c1` (stereo not drawn) returned an Activity in test [1] of 9.87%. Further, the inhibition in the test filed under Rattus norvegicus was -4.32%.
The corresponding values for `COc1cccc(C(CC(=O)CCc2ccc3cc(OC)ccc3c2)Nc2cc(C)on2)c1` (stereo not drawn) are 41.6% and 15.8%.
In test [1], `COc1ccc2cc(CCC(=O)CC(Nc3ccc(S(N)(=O)=O)cc3)c3ccccc3)ccc2c1` (stereo not drawn) came in with an Activity of 61%. The inhibition in the test filed under Rattus norvegicus was 41.7%.
The corresponding values for `CCCCOc1ccc(C(CC(=O)CCc2ccc3cc(OC)ccc3c2)Nc2ccc(S(N)(=O)=O)cc2)cc1` (stereo not drawn) are 18% and -4.69%.
The matching figures for `COc1ccc2cc(CCC(=O)CC(Nc3cc(C)on3)c3ccc(C)cc3)ccc2c1` (stereo not drawn): 11.5% and 7.23%.
